In ChEMBL document CHEMBL5724801, “EUbOPEN Chemogenomics Library - Multiplex” (2024):
Values joined by “and” are separate entries in the source; they are usually repeats but may differ in a detail not shown here. Identical values can stand only once.

These compounds were tested on HEK-293T (assay: Multiplex assay against HEK293T). Settings: human, 12 h, 1 µM, compound concentration 1 uM.
Format: toxicity, cell-based
Outline: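 At seeding, live cells were stained with Hoechst33342, BioTracker Green Microtubule Cytoskeleton Dye, MitoTracker Red and Annexin V Alexa Fluor 680. After compound addition they were imaged on a CQ1 microscope at 37°C and 5% CO2, and CellPathfinder machine-learning gating sorted them into Hoechst high-intensity objects or normal cells, with normal cells further split into healthy, pyknosed or fragmented nuclei and pyknosed cells into mitotic or apoptotic. Tubulin, mitochondrial-mass and membrane-permeability phenotypes are given as per cents of cells with healthy nuclei.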

SMILES	Population Apoptotic (%)	Population Fragmented Nuclei (%)	Population Hoechst High Intensity Objects (%)	Population Membrane Permeable-Phenotype (%)	Population Mitochondria Different-Phenotype (%)	Population Mitotic Cells (%)	Population Normal (%)	Population Pyknosed Nuclei (%)	Total Cell Count	Population Healthy Nuclei (%)
O=C1NCc2ccc3c(-c4cccc(Cl)c4)c[nH]c3c21	9.74% and 10.57%	0.72% and 0.69%	0.36% and 0%	0%	41.8% and 23.81%	90.26% and 89.43%	99.64% and 100%	55.4% and 84.83%	279 and 145	
C=C(C)[C@H]1CN[C@H](C(=O)O)[C@H]1CC(=O)O [KAINIC ACID]	11.5% and 6.48%	2.06% and 6.54%	0%	0.91% and 0%	37.44% and 14.29%	88.5% and 93.52%	100%	33.33% and 70.59%	339 and 153	64.6% and 22.88%

Same assay, conditions: human, 12 h, 10 µM, compound concentration 10 uM

SMILES	Population Apoptotic (%)	Population Fragmented Nuclei (%)	Population Healthy Nuclei (%)	Population Hoechst High Intensity Objects (%)	Population Membrane Permeable-Phenotype (%)	Population Mitotic Cells (%)	Population Normal (%)	Population Pyknosed Nuclei (%)	Population Tubulin-Different-Phenotype (%)	Total Cell Count
O=C1NCc2ccc3c(-c4cccc(Cl)c4)c[nH]c3c21	21.19% and 16.81%	1.88% and 2.24%	27.23% and 13.43%	0.47% and 4.29%	0	78.81% and 83.19%	99.53% and 95.71%	70.89% and 84.33%	5.17% and 11.11%	214 and 140
C=C(C)[C@H]1CN[C@H](C(=O)O)[C@H]1CC(=O)O [KAINIC ACID]	12.5% and 13.33%	12.27% and 2.55%		0.26% and 0%	0	87.5% and 86.67%	99.74% and 100%			384 and 157

Same assay, conditions: human, 12 h, 10 µM, compound concentration 10 uM

SMILES	Population Mitochondria Different-Phenotype (%)
C=C(C)[C@H]1CN[C@H](C(=O)O)[C@H]1CC(=O)O [KAINIC ACID]	22.58% and 24.24%

Same assay, conditions: human, 24 h, 1 µM, compound concentration 1 uM

SMILES	Population Apoptotic (%)	Population Fragmented Nuclei (%)	Population Healthy Nuclei (%)	Population Hoechst High Intensity Objects (%)	Population Membrane Permeable-Phenotype (%)	Population Mitotic Cells (%)	Population Normal (%)	Population Pyknosed Nuclei (%)	Population Tubulin-Different-Phenotype (%)	Total Cell Count
O=C1NCc2ccc3c(-c4cccc(Cl)c4)c[nH]c3c21	26.79% and 11.65%	3.63% and 0.67%	59.41% and 30.2%	0	0%	73.21% and 88.35%	100	36.96% and 69.13%	7.78% and 8.89%	303 and 149
C=C(C)[C@H]1CN[C@H](C(=O)O)[C@H]1CC(=O)O [KAINIC ACID]	14% and 18.07%	2.44% and 4.97%	77.19% and 43.48%	0	0.79% and 1.43%	86% and 81.93%	100	20.37% and 51.55%	8.97% and 5.71%	

Same assay, conditions: human, 24 h, 1 µM, compound concentration 1 uM

SMILES	Population Mitochondria Different-Phenotype (%)
C=C(C)[C@H]1CN[C@H](C(=O)O)[C@H]1CC(=O)O [KAINIC ACID]	12.14% and 7.14%

Same assay, conditions: human, 24 h, 10 µM, compound concentration 10 uM

SMILES	Population Apoptotic (%)	Population Fragmented Nuclei (%)	Population Healthy Nuclei (%)	Population Hoechst High Intensity Objects (%)	Population Membrane Permeable-Phenotype (%)	Population Mitochondria Different-Phenotype (%)	Population Mitotic Cells (%)	Population Normal (%)	Population Pyknosed Nuclei (%)	Population Tubulin-Different-Phenotype (%)
O=C1NCc2ccc3c(-c4cccc(Cl)c4)c[nH]c3c21	31.52% and 52.43%	1.99% and 3.12%	24.7% and 16.41%	0% and 3.76%	0% and 4.76%	56.45% and 23.81%	68.48% and 47.57%	100% and 96.24%	73.31% and 80.47%	1.61% and 0%
C=C(C)[C@H]1CN[C@H](C(=O)O)[C@H]1CC(=O)O [KAINIC ACID]	9.33% and 14.16%	9.95% and 0%	77.19% and 40.84%	0%	0.22% and 0%	11.33% and 7.69%	90.67% and 85.84%	100%		4.89% and 1.28%

Same assay, conditions: human, 24 h, 10 µM, compound concentration 10 uM

SMILES	Total Cell Count
O=C1NCc2ccc3c(-c4cccc(Cl)c4)c[nH]c3c21	251 and 133

Same assay, conditions: human, 48 h, 1 µM, compound concentration 1 uM

SMILES	Population Apoptotic (%)	Population Fragmented Nuclei (%)	Population Healthy Nuclei (%)	Population Hoechst High Intensity Objects (%)	Population Membrane Permeable-Phenotype (%)	Population Mitotic Cells (%)	Population Normal (%)	Population Pyknosed Nuclei (%)	Total Cell Count	Population Mitochondria Different-Phenotype (%)
O=C1NCc2ccc3c(-c4cccc(Cl)c4)c[nH]c3c21	20.62% and 21.52%	3.28% and 0.63%	72.22% and 49.69%	0.5% and 0%	0.35% and 0%	79.38% and 78.48%	99.5% and 100%	24.49% and 49.69%	398 and 159	
C=C(C)[C@H]1CN[C@H](C(=O)O)[C@H]1CC(=O)O [KAINIC ACID]	7.41% and 12.12%	6.01% and 2.75%	85.97% and 71.37%	0.07% and 0%	5.09% and 4.4%	92.59% and 87.88%	99.93% and 100%			10.62% and 17.03%

Same assay, conditions: human, 48 h, 10 µM, compound concentration 10 uM

SMILES	Population Apoptotic (%)	Population Fragmented Nuclei (%)	Population Hoechst High Intensity Objects (%)	Population Membrane Permeable-Phenotype (%)	Population Mitochondria Different-Phenotype (%)	Population Mitotic Cells (%)	Population Normal (%)	Population Pyknosed Nuclei (%)	Total Cell Count	Population Healthy Nuclei (%)
O=C1NCc2ccc3c(-c4cccc(Cl)c4)c[nH]c3c21	54.1% and 46.85%	4.95% and 2.36%	0.45% and 0.78%	0%	83.15% and 38.46%	45.9% and 53.15%	99.55% and 99.22%	54.95% and 87.4%	223 and 128	
C=C(C)[C@H]1CN[C@H](C(=O)O)[C@H]1CC(=O)O [KAINIC ACID]	13.71% and 22.5%	7.14% and 1.13%	0% and 0.75%	4.88% and 2.19%	10.71% and 14.75%	86.29% and 77.5%	100% and 99.25%			83.02% and 68.8%
